# Screening data from PubChem.
# This is a sample that favours compounds with a hit; in the whole collection about 2.6% have one here.
# MC4R antag cAMP = MC4R antagonists of cAMP signaling, primary screen, cell-based, TR-FRET, antagonist arm of biased-ligand search; Melanocortin receptor 4 (Homo sapiens), P32245; MC4R-expressing cells, MTII-stimulated cAMP, LANCE TR-FRET; 360,000 tested, 0.48% active; inhibition, % at 6.5 µM;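 active = inhibition above its plate's cutoff, the mean of tested wells on that plate plus 3 SD, cut at about 29% in these data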;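 also: 0% = Melanotan II alone and 100% = Melanotan II plus saturating MCL0020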
# Target sequence (P32245 whole entry, looked up): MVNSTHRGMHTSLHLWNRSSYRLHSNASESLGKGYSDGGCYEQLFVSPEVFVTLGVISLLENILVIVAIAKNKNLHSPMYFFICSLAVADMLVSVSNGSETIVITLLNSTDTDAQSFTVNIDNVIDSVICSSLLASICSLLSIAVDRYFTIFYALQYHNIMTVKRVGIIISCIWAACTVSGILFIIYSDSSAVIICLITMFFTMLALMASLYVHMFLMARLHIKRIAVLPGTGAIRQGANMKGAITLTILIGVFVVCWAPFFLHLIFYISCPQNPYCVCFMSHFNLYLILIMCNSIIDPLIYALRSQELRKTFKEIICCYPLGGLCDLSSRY
#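 Material – human MC4R-expressing U2OS cells · Repeats – no replicates · Detection – TR-FRET with Eu-cAMP and labeled anti-cAMP, 671 nm · Times – compound 30 min, challenge 1 h, detection 1 h · Compound – single nominal compound dose of 6.5 µM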
# Granule exo inh = LAMP-1 surface exposure blockers, TALL-104 cells – cell-based, flow cytometry, MLPCN library, primary screen. inhibition, % at 10 µM. TALL-104 LAMP-1 surface exposure; cells stimulated with thapsigargin and PMA. 360,000 tested, 0.66% active;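 active = inhibition above about 55%, limit read from the data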
# MC4R barr agon = MC4R agonists recruiting beta-arrestin, primary screen, cell-based, luminescence, agonist arm of biased-ligand search; 360,000 tested, 0.98% active; activation, % at 8.9 µM; AID 540308, 2011; Melanocortin receptor 4 (Homo sapiens), P32245; U2OS MC4R beta-arrestin complementation; percent of melanotan II response, DMSO zero;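 active = activation above a per-plate cutoff, the mean activation of sample wells on that plate plus 3 SD, cut at about 8% in these data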
# ABCB6 inh 2 = ABCB6 transporter inhibitors, primary screen, K562-ABCB6 cells, flow cytometry, MLPCN library | 360,000 tested, 0.19% active | ATP-binding cassette sub-family B member 6 (Homo sapiens), Q9NP58 | fluorescence ratio to DMSO, % at 10 µM | K562-ABCB6 porphyrin accumulation, 1 h; stronger effect = lower value | AID 602162, 2011;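 active = fluorescence ratio to DMSO below 75%, the collection mean minus 3 SD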;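 also: signal is porphyrin accumulated inside mitochondria; 100% equals median channel fluorescence of DMSO control wells; lower ratio means ABCB6 inhibition with less porphyrin fluorescence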
# Tb MetRS inh = T. brucei MetRS inhibitors, primary screen, biochemical, luminescence; methionyl-tRNA synthetase (Trypanosoma brucei brucei); purified T. brucei MetRS, ATP depletion, Kinase-Glo luminescence; inhibition, % at 11.9 µM; 360,000 tested, 0.4% active; AID 624268, 2012;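 active = inhibition above a per-plate cutoff of the control wells' mean inhibition plus 3 SD, cut at about 5.5% in these data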;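 also: 0% = DMSO wells median and 100% = median of wells with control inhibitor compound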
#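 technique = Kinase-Glo luminescence, ATP depletion format | system = purified MetRS (methionyl-tRNA synthetase) enzyme from Trypanosoma brucei | timing = 15 min preincubation, 2 h reaction, all 25 °C | evaluation = percent inhibition versus plate control medians | dosing = single dose, 11.9 µM final nominal, 0.9% final DMSO | also added = substrates ATP, L-methionine and bulk Escherichia coli tRNA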
# hiPSC survival = enhancers of single-cell hiPSC survival, primary screen, ATPlite luminescence. 100% = ROCK inhibitor wells, 0% = DMSO. survival enhancement, % at 20 µM. 360,000 tested, 0.044% active. AID 602274, 2012; in the data active = survival enhancement above about 18%;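 also: cells exposed to compounds for 16 hours before the ATP read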
# Granule exo CP1 = inhibitors of lytic granule exocytosis, confirmation, TALL-104 cells, flow cytometry, Cherry Pick01; shares compounds with Granule exo inh; LAMP-1 externalization; stimulated with PMA plus thapsigargin; inhibition, % at 10 µM; 1,500 tested, 11% active; AID 651954, 2012; in the data active = inhibition above about 60%;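 also: 0% = stimulated vehicle wells and 100% = unstimulated wells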
# The depositor's hits bear a star; i = inactive; · = no result given.
SMILES,MC4R antag cAMP,Granule exo inh,MC4R barr agon,ABCB6 inh 2,Tb MetRS inh,hiPSC survival,Granule exo CP1
CCN(CC)CCNC(=O)C(=O)Nc1cc2c3c(c1)CCN3C(=O)CC2,8.5,-6.7,-2.8,97.0,-0.4,0.1,·
CC(C)=CCC/C(C)=C/CNC(=O)C[C@H]1C[C@H](C(=O)N2CCOCC2)[C@@]2(C)c3[nH]c4ccc(Cl)cc4c3CCN2C1=O,2.8,69.8*,-0.5,102.0,-0.3,1.6,11.1
CC(=O)Nc1ccc2nc(NC(=O)c3ccc([N+](=O)[O-])o3)sc2c1,-2.8,-1.2,-2.9,88.0,0.5,0.0,·
CC(C)(NC(=O)c1cc(Cl)c2ccccc2c1O)C(=O)O,4.3,-6.9,-0.4,97.0,-0.5,1.3,·
CCOC1=C2[C@@H](CN(S(=O)(=O)c3ccc(C)cc3)[C@H]2c2cccc3ccccc23)[C@H]2C(=O)N(C)C(=O)[C@H]2C1,·,3.6,·,94.0,-0.7,-0.1,·
Cc1ccc(-c2nnc(-c3ccc(NC(=O)c4ccco4)cc3)o2)cc1,4.0,88.5*,2.6,92.0,-1.2,3.1,-0.7
OC(CN1CC=C(/C=C/c2ccc(Br)cc2)CC1)c1ccccc1 (centres undefined),-2.3,15.1,6.5,96.0,0.2,-0.2,·
COCCN(C(=O)COC(=O)/C(=C/c1ccccc1)NC(C)=O)c1c(N)n(Cc2ccccc2)c(=O)[nH]c1=O,5.9,-2.8,-2.6,97.0,-0.4,0.3,·
CCC1(C)CC(CCNS(=O)(=O)c2ccc(C)cc2)(c2ccc(C)cc2)CCO1 (centres undefined),4.8,57.1*,2.6,99.0,-0.2,-0.7,-12.1
CN(C)C(=O)c1ccc(NC(=O)COC(=O)CCN=C2NS(=O)(=O)c3ccccc32)cc1,4.0,3.1,-1.3,95.0,-0.2,-0.6,·
O=C(CCN1CCN(c2ccccc2)CC1)c1ccc(Br)cc1,14.1,56.1*,1.1,98.0,0.2,-0.4,11.8
Cc1ccc(C(=O)OCc2nnc(-c3ccc(Br)cc3)o2)cc1,4.3,0.1,-3.1,98.0,-0.4,-0.3,·
COc1ccc(Cc2nnc(NC(=O)C3CCN(C(=O)c4ccco4)CC3)s2)cc1,8.4,56.6*,-1.3,89.0,-0.5,0.3,-13.4
COc1ccc(/C=C/c2onc(C)c2S(=O)(=O)N2CCC(C(=O)N3CCC(C)CC3)CC2)cc1,15.4,76.1*,1.8,93.0,-0.1,-0.6,-14.3
Cn1c(Cl)c(C(=O)Nc2ccc(Cl)cc2)c2ccccc21,-11.0,68.7*,5.4,94.0,-1.0,-1.1,-1.3
COc1cccc(NC(=O)CSc2nnc(-c3cccc(OC(C)C)c3)n2N)c1,3.2,0.6,0.2,97.0,-0.3,0.4,·
Cc1cc(C)c(S(=O)(=O)N2CCN(C(=O)c3cc4ccccc4o3)CC2)c(C)c1,3.8,0.4,0.8,92.0,-0.7,0.5,·
CN(CCCC1CCCC1)C(=O)c1cc(COc2ccc(F)c(F)c2)on1,-3.7,68.5*,3.1,100.0,0.1,-0.3,-10.6
O=C(Nc1nnc(Cc2ccccc2)s1)C1CCN(C(=O)c2ccco2)CC1,7.5,1.9,-2.2,91.0,-0.2,-0.4,·
CC(NC(=O)C(C)N1c2cccc3cccc(c23)S1(=O)=O)c1ccccc1 (centres undefined),-4.0,81.9*,0.8,82.0,-0.5,0.5,-6.4
COc1cc(OC)c(C(=O)OCC(=O)NC23CC4CC(CC(C4)C2)C3)cc1OC,13.9,0.6,3.1,97.0,-0.2,-0.5,·
CCCCN1C(=O)C(CC(=O)NC2CCCC2)CC(C(=O)N2CCOCC2)=C1C (centres undefined),6.2,-0.5,-1.0,101.0,-0.8,-1.4,·
CCCCCCSc1ccc(-c2nc3ccccn3c2NCCCC)cc1,9.6,70.5*,-0.8,97.0,-0.4,-0.6,6.9
O=c1c2[nH]c3ccc(F)cc3c2ncn1CCCN1CCOCC1,-2.1,11.0,3.8,104.0,-0.8,-0.1,·
COc1cc(NC(=O)c2cc(-c3ccccc3Cl)on2)cc(OC)c1OC,-18.0,69.3*,-0.9,94.0,-0.7,-0.2,-11.0
SMILES,MC4R antag cAMP,Granule exo inh,MC4R barr agon,ABCB6 inh 2,Tb MetRS inh,hiPSC survival,Granule exo CP1
CC(C)(C)C1CCC(OCC(O)CN2CCN(Cc3ccccc3)CC2)CC1 (centres undefined),-1.6,71.6*,3.0,102.0,-0.9,-1.2,-3.0
Cc1cc(O)c(NC(=S)NC(=O)c2ccc(-c3ccc(Cl)cc3)o2)cc1C,3.9,10.9,-9.9,152.0,-2.0,0.5,·
CCCCc1nc(N2CCN(C(=O)c3ccco3)CC2)c(C#N)c2c1CCCC2,19.6,79.4*,0.9,99.0,-0.7,-0.8,21.9
CC(=O)Nc1ccc2c(=O)n(-c3ccccc3)sc2c1,8.9,69.4*,-2.1,101.0,-0.1,-0.5,62.0*
O=C(C[C@H]1C/C=C\C[C@@H](Cc2ccc(F)cc2)C(=O)O[C@H](c2ccccc2)CNC1=O)NCCO,5.4,-2.0,-1.4,99.0,-0.2,-0.9,·
CCCN(CCC)S(=O)(=O)c1cccc(-c2csc(C)n2)c1,14.8,59.2*,1.5,98.0,-0.4,-0.6,-4.7
CC1(C)CC2CC(C)(CN2S(=O)(=O)c2ccccc2[N+](=O)[O-])C1 (centres undefined),8.9,-3.7,0.9,92.0,0.1,-0.1,·
COc1ccc(OC)c(CN2CCC(Cc3ccccc3)CC2)c1,-0.3,59.9*,-0.7,92.0,-0.4,-0.2,-12.2
COCCCNC(=O)CN1C(=O)COc2ccc(S(=O)(=O)N3CCOCC3)cc21,2.1,-1.7,-0.9,104.0,0.1,-0.5,·
CCOc1ccccc1CN1CCN(Cc2[nH]c3ccccc3c2C)CC1CCO (centres undefined),6.9,67.3*,4.5,105.0,-1.6,1.1,-13.0
OCCC1CN(Cc2cccc3c2OCO3)CCN1C1CCCCC1 (centres undefined),4.2,-6.1,1.3,85.0,1.2,2.7,·
O=C(NCc1ccccn1)C1Nc2ccc(C(F)(F)F)cc2C2C=CCC12 (centres undefined),4.8,64.1*,-0.1,99.0,-0.3,0.3,-14.6
O=C(Cn1ccc(NC(=O)OCc2ccccc2)nc1=O)NCc1ccc2[nH]ccc2c1,9.7,-3.6,-0.1,95.0,-0.4,1.5,·
COc1ccc(-c2csc3ncnc(N4CCN(c5ccccc5)CC4)c23)cc1,-0.5,69.9*,-1.1,96.0,-1.8,0.1,-10.2
